Compounds with a hit are over-represented: about 1.9% of the library has one in this group of screens.
HIF activator: HIF pathway transcriptional activation | U2OS HRE-luciferase reporter, luminescence; normalized: DMSO 0%, desferrioxamine 100% | activation, % at 7.5 µM (by protocol) | 300,000 tested, 0.32% active | AID 1910;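 active = mean activation of at least 10% of the iron chelator positive control signal, with at least half of replicates also reaching 10%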
GAA850 FXN act: increases GAA850 frataxin promoter reporter activity; 360,000 tested, 0.56% active; AID 540364; HEK293 lucGAA850 FXN promoter luciferase reporter, 24 h; percent of 10 µM SAHA response; activation, % at 6 µM;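 active = activation above the average of all compounds screened plus 3 SD, cutoff fixed separately per campaign, cut at about 7.5% in these data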;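 note: 0% = DMSO wells and 100% = 10 µM SAHA wells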
TAG inh: reduces triacylglycerol accumulation in H9c2 cells; inhibition, % at 12.5 µM; Nile Red lipid (TAG) fluorescence; cells loaded with 200 µM oleic acid; AID 651582; 230,000 tested, 0.66% active;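 active = pattern-corrected inhibition of lipid staining of at least 50% with the nuclear-stain viability signal not falling by more than 50%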;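 note: 0% = DMSO wells and 100% = triacsin C control wells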
Hsp70 act: transcriptional activators of Hsp70; HeLa Hsp70 promoter luciferase reporter, luminescence; scaled: vehicle 0, proteasome-inhibitor control 100%; AID 1203; activation, % at 10 µM; 200,000 tested, 0.04% active;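 active = activation above the mean across all tested compounds plus 3 SD, cutoff set per campaign, cut at about 5.5% in these data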;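 note: 100% = MG132 at 30 µM as the positive control and 0% = DMSO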
ABHD5 PLIN5 PPI: blocks binding of human ABHD5 to perilipin-5; Q00G26+Q8WTS1; Split G. princeps luciferase complementation, luminescence, 4 h; inhibition, % at 4 µM; 360,000 tested, 0.78% active; AID 602281;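 active = inhibition above the mean inhibition across every tested compound plus 3 SD, cut at about 22% in these data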;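 note: 0% = DMSO only wells and the 100% control is not disclosed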
Target sequence (Q00G26 whole entry, looked up): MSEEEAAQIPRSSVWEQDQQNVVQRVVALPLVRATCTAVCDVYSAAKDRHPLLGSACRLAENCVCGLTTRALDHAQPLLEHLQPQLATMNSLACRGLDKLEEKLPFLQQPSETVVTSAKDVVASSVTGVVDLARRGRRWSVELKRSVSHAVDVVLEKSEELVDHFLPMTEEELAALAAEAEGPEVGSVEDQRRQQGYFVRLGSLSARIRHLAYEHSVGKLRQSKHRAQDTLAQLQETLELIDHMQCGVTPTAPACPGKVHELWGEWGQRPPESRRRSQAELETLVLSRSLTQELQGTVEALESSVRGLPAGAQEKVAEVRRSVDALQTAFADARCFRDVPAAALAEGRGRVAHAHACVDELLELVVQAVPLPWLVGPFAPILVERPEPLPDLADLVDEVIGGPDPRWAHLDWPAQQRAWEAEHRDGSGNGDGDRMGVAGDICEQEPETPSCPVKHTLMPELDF
Target sequence (Q8WTS1 whole entry, looked up): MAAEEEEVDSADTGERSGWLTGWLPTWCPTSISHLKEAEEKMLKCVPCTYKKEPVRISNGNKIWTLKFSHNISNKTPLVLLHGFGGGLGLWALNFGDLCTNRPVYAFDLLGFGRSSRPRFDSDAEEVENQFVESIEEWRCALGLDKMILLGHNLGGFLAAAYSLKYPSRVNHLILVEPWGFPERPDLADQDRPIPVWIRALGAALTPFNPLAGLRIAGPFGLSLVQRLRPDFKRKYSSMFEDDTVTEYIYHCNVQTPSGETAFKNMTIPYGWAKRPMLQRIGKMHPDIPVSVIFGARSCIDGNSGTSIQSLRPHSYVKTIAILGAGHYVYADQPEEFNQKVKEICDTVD
Rad51 HR inh: blocks human Rad51 in homologous recombination; Q06609; hRad51 DNA strand exchange, fluorescence dequenching; inhibition, % at 10 µM; 200,000 tested, 0.085% active; AID 1385;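 active = inhibition above 40% at the single screening dose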;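 note: 0% = DMSO control wells and 100% = blanks with heterologous ssDNA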
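Material: human Rad51–ssDNA filaments; Probe or stimulus: labelled 47-mer dsDNA for strand exchange; Doses: single 10 µM dose; Incubation: 37 °C 15-min filament assembly, 30-min compound preincubation, 15-min exchange; Technique: FRET fluorescence dequenching, excitation 485 nm, emission 520 nm; Measure: Fluorescence-based percent inhibition, control- and blank-normalised; Benchmarks: plate control and blank wells.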
GAA30 FXN cntr: counter-screen for GAA850 frataxin promoter activators: GAA30 promoter activation | activation, % at 6 µM | HEK293 lucGAA30 FXN promoter luciferase, 24 h; DMSO = 0%, 5 µM ipriflavone = 100% | AID 588350 | shares compounds with GAA850 FXN act | 1,900 tested, 66% active;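 active = mean activation above the mean of solvent-only control wells plus 3 SD, cut at about 22% in these data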;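 note: counterscreen of GAA850 promoter hits where activity marks nonselective or luminescence artifacts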
FXN GAA850 conf: confirmation of GAA850 frataxin (FXN) promoter activators. shares compounds with GAA850 FXN act. HEK293 lucGAA850 FXN promoter luciferase reporter, 24 h; 100% = activation by SAHA. activation, % at 6 µM. 1,900 tested, 86% active. AID 588351;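 active = mean activation above a set limit taken from the primary screen, cut at about 8% in these data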;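 note: 0% = DMSO wells and 100% = 10 µM SAHA wells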
An asterisk follows results filed as active; . = not tested or not shown; ! = not confirmed by another sample.

SMILES	HIF activator	GAA850 FXN act	TAG inh	Hsp70 act	ABHD5 PLIN5 PPI	Rad51 HR inh	GAA30 FXN cntr	FXN GAA850 conf
C/C(=N\Nc1ccc(S(=O)(=O)Nc2ccc(Cl)cc2)cc1[N+](=O)[O-])c1ccc(N2CCOCC2)cc1	0	3	.	0	-5	-10	.	.
CCCNC(=O)c1ccccc1NC(=O)c1ccccc1N(C)S(=O)(=O)c1ccccc1	0	14*	.	0	-5	-3	8	19*
COc1ccc(Nc2ccc(C(F)(F)F)cc2[N+](=O)[O-])cn1	-1	1	.	.	-2	.	.	.
c1ccc(Cn2ncc3c(NCc4ccco4)ncnc32)cc1	0	-1	.	0	7	8	.	.
COc1ccc(-n2c(SCC(=O)O)nc3sc4c(c3c2=O)CCCC4)cc1	0	8.3*	.	.	3	.	22*	15*
C/C=C/Cn1c(SCc2ccc(Cl)cc2)nc2c1c(=O)[nH]c(=O)n2C	0	11*	-20	0	0	1	17	17*
C#CCN(C[C@@H]1[C@@H](OC(=O)NCc2ccccc2F)[C@@H](OC(=O)NCc2ccccc2F)CN(C(=O)OC(C)C)N1C(=O)OC(C)C)S(=O)(=O)c1ccc(C)cc1	.	-4	22	.	-1	.	.	.
O=C(COC(=O)c1cccnc1)c1ccc(Cl)cc1	0	11*	.	0	-3	.	22*	5
O=C(NNC(=O)c1cnccn1)c1ccc(Cl)c(Cl)c1	0	-1	4	.	-3	.	.	.
O=C1OCCN1C(=O)[C@H]1[C@H](c2ccc(F)cc2)C(c2ccc(F)cc2)=NN1c1ccc(Br)cc1	-1	0	-3	0	-1	8	.	.
Cc1cnc(C(=O)Nc2c(-c3ccccc3)[nH][nH]c2=O)cn1	.	.	.	.	-38	.	.	.
CN(c1ccc(C(=O)Nc2ccc3c(c2)OCCO3)cc1)S(C)(=O)=O	1	9.2*	.	0	1	.	93*	29*
CCOC(=O)[C@@H]1[C@H]2COc3ccc(Br)cc3[C@@H]2N2C(=O)N(c3cccc(Cl)c3)C(=O)[C@@]12C	.	9.9*	27	.	-3	.	-9	0
CS(=O)(=O)N1N=C(c2ccco2)CC1c1ccc(Cl)cc1 (stereo unspecified)	0	4	.	0	4	-7	.	.
CCOCCOC(=O)c1ccc(NC(=O)c2cc3ccccc3o2)cc1	.	2	-4	.	6	.	.	.
Cc1ccc(Cl)c2c1=NC(=O)C=2c1[nH]c(=S)[nH]c1O	-1	2	10	0	-23	-5	.	.
CCOP(=O)(Nc1cccc2oc(=O)c3ccccc3c12)OCC	.	7.8*	-6	.	0	.	25*	18*
COc1ccc(OC(=O)C(C)N2C(=O)c3ccccc3C2=O)cc1 (stereo unspecified)	0	1	.	.	5	.	.	.
CC1CC(=O)NN=C1c1ccc(N(C)C)c([N+](=O)[O-])c1 (stereo unspecified)	0	7.8*	.	0	7	-5	26*	22*
CCN(CC(O)CON=C1c2ccccc2-c2ccccc21)S(=O)(=O)c1ccc(C)cc1 (stereo unspecified)	.	7.6*	.	-1	-4	-1	8	15*
Cc1ccccc1C(=O)N1CCN(c2ccc(NC(=O)c3ccc([N+](=O)[O-])o3)cc2)CC1	-2	1	.	.	8	.	.	.
CCOc1ccccc1NC(=O)c1nc(S(=O)(=O)Cc2ccccc2)ncc1Cl	-5	-6	.	.	-1	.	.	.
CC(C)[C@H](CN1CCC[C@H]1CN1C(N)=NC[C@H]1C(C)C)N1C[C@@H](Cc2ccccc2)N(CCCC2CCCC2)C1=N	.	-1	-13	.	13	.	.	.
COc1ccc(CCNC(=O)c2cc3c(=O)n4cccc(C)c4nc3n(Cc3ccco3)c2=N)cc1OC	0	13*	.	.	16	.	3	6
CN(C)c1ccc(O)c2c1CC1CC3[C@@H](N(C)C)C(=O)C(C(N)=O)=C(O)[C@]3(O)C(=O)C1=C2O (stereo partly specified)	0	15*	8	0	2	-4	29*	10*
SMILES	HIF activator	GAA850 FXN act	TAG inh	Hsp70 act	ABHD5 PLIN5 PPI	Rad51 HR inh	GAA30 FXN cntr	FXN GAA850 conf
CC(C)(C)c1cc(C(=O)N/N=C/c2ccco2)n[nH]1	2	8.3*	.	0	3	-5	73*	29*
Cc1cnc(NC(=O)Nc2ccc(Cl)cc2)s1	4	8.2*	7	0	-2	-14	74*	46*
CC(=O)NCc1ccc(-c2nc3ccccc3s2)cc1	-1	3	1	0	6	-10	.	.
Cc1ccc2[nH]c(C(=O)N/N=C/c3ccccc3C(=O)O)c(-c3ccccc3)c2c1	-25	2	.	.	1	.	.	.
COCCCNC(=O)/C(C#N)=C/c1c(N2CCN(C)CC2)nc2ccccn2c1=O	1	2	.	.	3	.	.	.
CN(C)c1nc(N)nc(CSc2nc3cc(Cl)ccc3o2)n1	2	8.3*	.	1	0	-5	48*	27*
CCNc1nc(N)nc(Oc2ccc(OCCOc3ccc(Cl)cc3Cl)nn2)n1	0	13*	.	0	5	0	16	8.6*
O=S(=O)(Nc1cccc(S(=O)(=O)N2CCCCC2)c1)c1ccc(Cl)s1	.	0	.	.	0	.	.	.
O=c1[nH]c(CSc2nc3ccccc3s2)nc2ccccc12	2	1	2	.	4	-1	.	.
COc1ccc(CCN2C(=O)c3[nH]nc(-c4ccccc4O)c3C2c2ccccc2)cc1OC (stereo unspecified)	0	13*	-36	0	0	-11	7	8.9*
Nc1n[nH]c(N)c1N=Nc1ccc(Cl)cc1	2	8.7*	.	0	6	-9	71*	15*
COc1cc(/C=C/c2ccc3cccc(O)c3n2)cc(Br)c1OC	-4	9.2*	.	.	-3	.	-46	-1
CCc1nnc(NC(=O)CSC(=S)N2CCOCC2)s1	0	0	34	.	-1	.	.	.
Oc1c(C=Nc2ccccc2)sc2ccccc12	3	10*	-8	-1	0	-85	112*	38*
CC(C)c1ccc(NC2CCCN(C(=O)c3cccc4nccnc34)C2)cc1 (stereo unspecified)	0	0	.	.	-6	.	.	.
